Assay results gathered from unrelated publications.
Compare with care: the assays were run in different laboratories.
Target: Mitogen-activated protein kinase kinase kinase kinase 2 (MAP4K2, Homo sapiens, UniProt Q12851)
One construct used (Q12851 1-820): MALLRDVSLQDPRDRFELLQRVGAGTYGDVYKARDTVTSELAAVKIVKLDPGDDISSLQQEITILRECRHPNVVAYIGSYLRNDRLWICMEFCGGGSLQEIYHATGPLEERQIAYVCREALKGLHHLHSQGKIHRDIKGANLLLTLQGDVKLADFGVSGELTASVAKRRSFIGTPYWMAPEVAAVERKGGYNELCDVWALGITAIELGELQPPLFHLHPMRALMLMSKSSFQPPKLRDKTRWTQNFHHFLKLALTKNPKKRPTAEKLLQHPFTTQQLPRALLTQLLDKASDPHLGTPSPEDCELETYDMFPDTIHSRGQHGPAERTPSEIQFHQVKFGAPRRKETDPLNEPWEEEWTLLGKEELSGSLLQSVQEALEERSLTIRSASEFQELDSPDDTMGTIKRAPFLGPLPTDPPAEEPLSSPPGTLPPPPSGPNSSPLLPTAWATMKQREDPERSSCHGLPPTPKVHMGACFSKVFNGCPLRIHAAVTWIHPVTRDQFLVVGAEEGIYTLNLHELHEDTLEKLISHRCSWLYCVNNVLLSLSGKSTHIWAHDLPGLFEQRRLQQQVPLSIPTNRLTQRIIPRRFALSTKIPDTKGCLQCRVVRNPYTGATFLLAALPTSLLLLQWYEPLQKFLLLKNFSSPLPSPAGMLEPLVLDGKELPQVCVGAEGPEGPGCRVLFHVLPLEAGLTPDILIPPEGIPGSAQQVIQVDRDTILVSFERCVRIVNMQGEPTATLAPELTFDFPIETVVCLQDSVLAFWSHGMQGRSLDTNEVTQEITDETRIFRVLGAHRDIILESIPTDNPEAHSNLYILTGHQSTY

Compound	effect on	mode	method	tested at	measurement	result
CC(C)(C)c1cc(C=C(C#N)C#N)cc(Br)c1O	enzyme activity	inhibitor		0.5 µM	remaining activity	113%
Cn1cc(-c2cc(F)cc(N3CCn4c(cc5c4CCCC5)C3=O)c2CO)cc(Nc2ccc(N3CCN(C4COC4)CC3)cn2)c1=O	enzyme activity	inhibitor		0.1 µM	inhibition	2%
Nc1ncc(-c2nc(N3CCOCC3)nc(N3CCOCC3)n2)c(C(F)F)n1	binding		competition with immobilised ligand	10 µM	remaining binding	78%
O=c1[nH]c2ccccc2n1C1CCN(Cc2ccc(-c3[nH]c4cc5ncnc5cc4nc3-c3ccccc3)cc2)CC1	cell-free assay			0.5 µM	remaining signal	105%
COc1cc(Nc2ncc(F)c(Nc3ccc4c(n3)NC(=O)C(C)(C)O4)n2)cc(OC)c1OC	binding		competition with immobilised ligand	10 µM	inhibition	85%
Cn1cncc1[C@@](O)(COc1ccc(C#N)cc1-c1ccc(OC(F)(F)F)cc1)c1ccc(C#N)cc1	cell-free assay		competition with immobilised ligand	1 µM	remaining binding	100%
COc1ncccc1-c1cnn2ccc(N3CCN(C(=O)OC(C)C)CC3)nc12	binding		competition with immobilised ligand	1 µM	remaining binding	65%
Cc1nn(C)cc1-c1nc2c(N3CCN(Cc4ccc(Cl)cc4)CC3)c(Cl)cnc2[nH]1	binding		competition with immobilised ligand	1 µM	remaining binding	85%
N#CC1(c2ccccn2)CCN(Cc2cc(C(=O)O)c(=O)n3ccccc23)CC1	cell-free assay		competition with immobilised ligand	1 µM	remaining binding	81%
